Results taken from ChEMBL document CHEMBL4406880, “Design, synthesis, and bioactivity of dihydropyrimidine derivatives as kinesin spindle protein inhibitors” (Bioorg Med Chem, 2019).

Key:
Assay type in all cases: functional
SNB-19 = experiment: Growth inhibition of human SNB19 cells assessed as growth percentage at 10 uM incubated for 48 hrs by sulforhodamine B assay relative to control; details: SNB-19, 48 h, read-out: Activity
In short: (§1)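 NCI-60 single-dose screen. Cells were grown in RPMI 1640 with 5% FBS and 2 mM L-glutamine and plated at 5,000–40,000 cells/well. After an overnight preincubation at 37 °C in 5% CO2, compound was added at a final 10 µM from a DMSO stock, with DMSO/PBS controls. After 48 h, cells were TCA-fixed and stained with 0.4% SRB, and absorbance was read at 515 nm. Growth is given as a percentage of untreated control.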

786-0 = experiment: Growth inhibition of human 786-0 cells assessed as growth percentage at 10 uM incubated for 48 hrs by sulforhodamine B assay relative to control; details: 786-0, 48 h, read-out: Activity
In short: (§2)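 NCI-60 one-dose screen: cells in RPMI 1640 with 5% FBS and 2 mM L-glutamine, plated at 5,000–40,000 cells/well and preincubated 24 h at 37 °C, 5% CO2. Compound is added from a DMSO stock to a final 10 µM and incubated 48 h. Cells are TCA-fixed and stained with sulforhodamine B, read at 515 nm. Output is % growth versus untreated control, with a time-zero plate.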

SF-268 = experiment: Growth inhibition of human SF268 cells assessed as growth percentage at 10 uM incubated for 48 hrs by sulforhodamine B assay relative to control; details: SF-268, 48 h, read-out: Activity; in short: as §1
UACC-257 = experiment: Growth inhibition of human UACC257 cells assessed as growth percentage at 10 uM incubated for 48 hrs by sulforhodamine B assay relative to control; details: UACC-257, 48 h, read-out: Activity; in short: as §1
SR = experiment: Growth inhibition of human SR cells assessed as growth percentage at 10 uM incubated for 48 hrs by sulforhodamine B assay relative to control; details: read-out: Activity; in short: as §1
OVCAR-4 = experiment: Growth inhibition of human OVCAR4 cells assessed as growth percentage at 10 uM incubated for 48 hrs by sulforhodamine B assay relative to control; details: OVCAR-4, 48 h, read-out: Activity
In short: (§3)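 NCI-60 one-dose screen. Cells in RPMI 1640 with 5% FBS and 2 mM L-glutamine, seeded at 5,000–40,000 cells/well according to doubling time, and preincubated overnight at 37 °C, 5% CO2. A time-zero plate was TCA-fixed at drug addition. Compound from DMSO stock, final 10 µM, 48 h; DMSO vehicle controls. Fixation with TCA, 10% final (16% for suspension cells). SRB stain, Tris solubilization, A515. Result given as % growth versus untreated cells.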

SF-295 = experiment: Growth inhibition of human SF295 cells assessed as growth percentage at 10 uM incubated for 48 hrs by sulforhodamine B assay relative to control; details: SF-295, 48 h, read-out: Activity; in short: as §1
MDA-MB-231 = experiment: Growth inhibition of human MDA-MB-231 cells assessed as growth percentage at 10 uM incubated for 48 hrs by sulforhodamine B assay relative to control; details: MDA-MB-231, 48 h, read-out: Activity; in short: as §3
KM12 = experiment: Growth inhibition of human KM12 cells assessed as growth percentage at 10 uM incubated for 48 hrs by sulforhodamine B assay relative to control; details: KM12, 48 h, read-out: Activity; in short: as §3
NCI-H322M = experiment: Growth inhibition of human NCI-H322M cells assessed as growth percentage at 10 uM incubated for 48 hrs by sulforhodamine B assay relative to control; details: read-out: Activity; in short: as §3
SK-MEL-28 = experiment: Growth inhibition of human SK-MEL-28 cells assessed as growth percentage at 10 uM incubated for 48 hrs by sulforhodamine B assay relative to control; details: SK-MEL-28, 48 h, read-out: Activity; in short: as §1
SK-MEL-2 = experiment: Growth inhibition of human SK-MEL-2 cells assessed as growth percentage at 10 uM incubated for 48 hrs by sulforhodamine B assay relative to control; details: SK-MEL-2, 48 h, read-out: Activity; in short: as §1
ACHN = experiment: Growth inhibition of human ACHN cells assessed as growth percentage at 10 uM incubated for 48 hrs by sulforhodamine B assay relative to control; details: read-out: Activity; in short: as §2
HOP-92 = experiment: Growth inhibition of human HOP92 cells assessed as growth percentage at 10 uM incubated for 48 hrs by sulforhodamine B assay relative to control; details: HOP-92, 48 h, read-out: Activity; in short: as §3
NCI-H522 = experiment: Growth inhibition of human NCI-H522 cells assessed as growth percentage at 10 uM incubated for 48 hrs by sulforhodamine B assay relative to control; details: NCI-H522, 48 h, read-out: Activity; in short: as §3
OVCAR-8 = experiment: Growth inhibition of human OVCAR8 cells assessed as growth percentage at 10 uM incubated for 48 hrs by sulforhodamine B assay relative to control; details: OVCAR-8, 48 h, read-out: Activity; in short: as §1
OVCAR-5 = experiment: Growth inhibition of human OVCAR5 cells assessed as growth percentage at 10 uM incubated for 48 hrs by sulforhodamine B assay relative to control; details: OVCAR-5, 48 h, read-out: Activity; in short: as §1
HCC 2998 = experiment: Growth inhibition of human HCC2998 cells assessed as growth percentage at 10 uM incubated for 48 hrs by sulforhodamine B assay relative to control; details: HCC 2998, 48 h, read-out: Activity; in short: as §2
EKVX = experiment: Growth inhibition of human EKVX cells assessed as growth percentage at 10 uM incubated for 48 hrs by sulforhodamine B assay relative to control; details: read-out: Activity; in short: as §2
NCI/ADR-RES = experiment: Growth inhibition of human NCI/ADR-RES cells assessed as growth percentage at 10 uM incubated for 48 hrs by sulforhodamine B assay relative to control; details: read-out: Activity; in short: as §3
HOP-62 = experiment: Growth inhibition of human HOP62 cells assessed as growth percentage at 10 uM incubated for 48 hrs by sulforhodamine B assay relative to control; details: HOP-62, 48 h, read-out: Activity; in short: as §3
NCI-H23 = experiment: Growth inhibition of human NCI-H23 cells assessed as growth percentage at 10 uM incubated for 48 hrs by sulforhodamine B assay relative to control; details: NCI-H23, 48 h, read-out: Activity; in short: as §3
NCI-H460 = experiment: Growth inhibition of human NCI-H460 cells assessed as growth percentage at 10 uM incubated for 48 hrs by sulforhodamine B assay relative to control; details: NCI-H460, 48 h, read-out: Activity; in short: as §3
T47D = experiment: Growth inhibition of human T47D cells assessed as growth percentage at 10 uM incubated for 48 hrs by sulforhodamine B assay relative to control; details: read-out: Activity; in short: as §1
Malme-3M = experiment: Growth inhibition of human MALME-3M cells assessed as growth percentage at 10 uM incubated for 48 hrs by sulforhodamine B assay relative to control; details: read-out: Activity; in short: as §3
A498 = experiment: Growth inhibition of human A498 cells assessed as growth percentage at 10 uM incubated for 48 hrs by sulforhodamine B assay relative to control; details: A498, 48 h, read-out: Activity; in short: as §2
OVCAR-3 = experiment: Growth inhibition of human OVCAR3 cells assessed as growth percentage at 10 uM incubated for 48 hrs by sulforhodamine B assay relative to control; details: OVCAR-3, 48 h, read-out: Activity; in short: as §3

SMILES	growth at 10 µM (SNB-19) [%]	growth at 10 µM (786-0) [%]	growth at 10 µM (SF-268) [%]	growth at 10 µM (UACC-257) [%]	growth at 10 µM (OVCAR-4) [%]	growth at 10 µM (SF-295) [%]	growth at 10 µM (MDA-MB-231) [%]	growth at 10 µM (KM12) [%]	growth at 10 µM (NCI-H322M) [%]	growth at 10 µM (SK-MEL-28) [%]	growth at 10 µM (SK-MEL-2) [%]	growth at 10 µM (ACHN) [%]	growth at 10 µM (HOP-92) [%]	growth at 10 µM (NCI-H522) [%]	growth at 10 µM (OVCAR-8) [%]	growth at 10 µM (OVCAR-5) [%]	growth at 10 µM (HCC 2998) [%]	growth at 10 µM (EKVX) [%]	growth at 10 µM (NCI/ADR-RES) [%]	growth at 10 µM (HOP-62) [%]	other results
CC1=C(C(=O)OCc2ccccc2)C(c2ccc3c(c2)OCO3)n2c(nc3ccccc32)N1 (racemic)	33 to 41.6	31 to 43.1	26 to 59.6	34 to 60.4	54 to 73.8	8 to 20.4	64 to 68.6	15 to 17.3	47 to 55	52 to 61.8	33 to 47.8	36 to 38.4	32 to 78.5	8 to 26.3	39 to 46.7	53 to 64.4	50 to 56.4	42 to 64.4	20 to 23.2	36 to 44.2	growth at 10 µM (SR): 9.81 to 43%; growth at 10 µM (NCI-H23): 49.3 to 56%; growth at 10 µM (NCI-H460): 6.62 to 8%; growth at 10 µM (T47D): 31 to 40.9%; growth at 10 µM (Malme-3M): 26 to 39.7%
CC1=C(C(=O)OC(C)C)C(c2ccc3c(c2)OCO3)NC(=O)N1 (racemic)	93.6	102	104	104	103	104	104	106	113	108	108	103	111	91.1	100	103	116	96.1	105	117	growth at 10 µM (A498): 104%; growth at 10 µM (OVCAR-3): 114%; growth at 10 µM (SR): 108%; growth at 10 µM (NCI-H23): 98.8%; growth at 10 µM (NCI-H460): 110%; growth at 10 µM (T47D): 101%; growth at 10 µM (Malme-3M): 99.6%
COCCOC(=O)C1=C(C)NC(=S)N(C(C)=O)C1c1ccc2c(c1)OCO2 (racemic)	99.3	108	98.4	95.3	87.6	98.5	97.8	95.9	101	106	108	102	85.4	91.6	99.3	102	113	94.1	99.8	87.7	growth at 10 µM (A498): 85.3%; growth at 10 µM (OVCAR-3): 101%; growth at 10 µM (NCI-H23): 99.1%; growth at 10 µM (NCI-H460): 104%; growth at 10 µM (T47D): 86.9%; growth at 10 µM (Malme-3M): 88.6%
CC1=C(C(=O)c2ccccc2)C(c2ccc3c(c2)OCO3)NC(=O)N1 (racemic)	101	99.5	100	98	99.9	101	102	99.9	99.5	117	105	108	92.4	90.3	99.3	106	111	95.1	103	99.2	growth at 10 µM (OVCAR-3): 106%; growth at 10 µM (SR): 101%; growth at 10 µM (NCI-H23): 107%; growth at 10 µM (NCI-H460): 114%; growth at 10 µM (T47D): 91.2%; growth at 10 µM (Malme-3M): 91.7%
CC(=O)N1C(=S)NC(C)=C(C(=O)OCc2ccccc2)C1c1ccc2c(c1)OCO2 (racemic)	87.8	96.8	73.8	77.7	99.3	96.4	84.5	71.1	101	102	88.6	95.5	73.3	75.7	80.3	107	110	96.8	95.3	75.5	growth at 10 µM (A498): 92%; growth at 10 µM (OVCAR-3): 104%; growth at 10 µM (NCI-H23): 94%; growth at 10 µM (NCI-H460): 77.9%; growth at 10 µM (T47D): 58.1%; growth at 10 µM (Malme-3M): 91.6%
